Reference: ChEMBL document CHEMBL3351343, “Synthesis and biological evaluation of novel sigma-1 receptor antagonists based on pyrimidine scaffold as agents for treating neuropathic pain” (J Med Chem, 2014)

Columns and labels:
[1] = Displacement of [3H]-DTG from sigma-2 receptor in Dunkin Hartley guinea pig brain membrane after 120 mins by liquid scintillation counting analysis in presence of (+)-SKF10047; set-up: species or system Cavia porcellus
[2] = molecular target: Sodium channel protein type 9 subunit alpha (Homo sapiens) (UniProt Q15858); assay: Inhibition of from human Nav 1.7 channel expressed in HEK293 cells at 1 uM after 5 mins by electrophysiological analysis; format: cell-based
[3] = molecular target: Histamine H3 receptor (Rattus norvegicus) (UniProt Q9QYN8); assay: Displacement of [3H]-N-alpha-methylhistamine from rat cerebral cortex histamine H3 receptor at 1 uM after 30 mins by liquid scintillation counting analysis; format: tissue-based
[4] = Acute toxicity in po dosed Kun Ming mouse after 24 hrs; format: organism-based; conditions: in vivo
Mus musculus [5] = assay: Antinociceptive activity in Kun Ming mouse pain model assessed as reduction in licking and biting time during phase-2 at 80 mg/kg, ip administered 15 mins prior to formalin challenge relative to vehicle-treated control; format: functional; conditions: route intraperitoneal
Outline: (§1)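 Kun Ming mice (20 ± 2.0 g), 10–12 per group, given vehicle (30% PEG 400) or drug ip at 10 mL/kg 15 min before intraplantar formalin. Time spent licking or biting the injected paw scored at 0–5 min (phase I) and 15–45 min (phase II). Effect (%) = (LTV − LTD)/LTV × 100.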

[6] = molecular target: Adrenergic receptor alpha-2 (Rattus norvegicus) (UniProt P22086+P19328+P22909); assay: Displacement of [3H]-rauwolscine from rat cerebral cortex adrenergic alpha-2 receptor at 1 uM after 60 mins by liquid scintillation counting analysis; format: tissue-based
[7] = AUC (0 to 24 hrs) in Sprague-Dawley rat at 16 mg/kg, iv by HPLC/MS/MS analysis; conditions: plasma
Rattus norvegicus [8] = assay: Cmax in Sprague-Dawley rat at 320 mg/kg, po by HPLC/MS/MS analysis; format: ADME, organism-based; set-up: dose 320 mg/kg, route oral; conditions: in vivo
Outline: (§2)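 Sprague-Dawley rats (250 ± 5.0 g), n = 8/group, dosed iv via lateral tail vein at 16 mg/kg in 100% saline or by oral gavage at 320 mg/kg as suspension in 0.5% methylcellulose. Serial tail-vein blood into heparinized tubes at 30 min, 1, 2, 3, 4, 5, 6, 7 and 24 h. Plasma treated by acetonitrile protein precipitation, then HPLC/MS on C18 column, 40 °C.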

[9] = molecular target: T1, 5-hydroxytryptamine receptor 1A (Rattus norvegicus) (UniProt P19327); assay: Displacement of [3H]-8-OH-DPAT from rat cerebral cortex 5-HT1A receptor at 1 uM after 30 mins by liquid scintillation counting analysis; format: tissue-based
T1 sequence (whole entry): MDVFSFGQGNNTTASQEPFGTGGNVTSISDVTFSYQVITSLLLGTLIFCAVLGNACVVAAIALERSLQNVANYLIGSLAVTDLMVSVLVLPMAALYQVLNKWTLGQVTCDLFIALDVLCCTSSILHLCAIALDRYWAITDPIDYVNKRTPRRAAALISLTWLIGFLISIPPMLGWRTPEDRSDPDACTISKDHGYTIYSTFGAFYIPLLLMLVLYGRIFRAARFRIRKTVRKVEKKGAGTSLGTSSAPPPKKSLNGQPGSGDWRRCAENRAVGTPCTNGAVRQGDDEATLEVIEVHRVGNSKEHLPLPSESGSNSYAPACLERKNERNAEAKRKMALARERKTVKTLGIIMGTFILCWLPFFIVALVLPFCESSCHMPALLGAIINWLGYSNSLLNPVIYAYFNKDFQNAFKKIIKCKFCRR

[10] = Tmax in Sprague-Dawley rat at 320 mg/kg, po by HPLC/MS/MS analysis; format: ADME, organism-based; set-up: dose 320 mg/kg, route oral; conditions: in vivo; outline: as §2
[11] = molecular target: Sodium-dependent serotonin transporter (Rattus norvegicus) (UniProt P31652); assay: Displacement of [3H]-paroxetine from rat cerebral cortex serotonin HT transporter at 1 uM after 10 mins by liquid scintillation counting analysis; format: tissue-based
Mus musculus [12] = assay: Antinociceptive activity in ip dosed Kun Ming mouse pain model assessed as reduction in licking and biting time during phase-2 administered 15 mins prior to formalin challenge relative to vehicle-treated control; format: functional; outline: as §1
[13] = Half life in Sprague-Dawley rat at 16 mg/kg, iv by HPLC/MS/MS analysis; conditions: in vivo
[14] = molecular target: Glutamate NMDA receptor (Rattus norvegicus) (UniProt P35439+Q00959+Q00960+Q00961+Q62645+Q8VHN2+Q9R1M7); assay: Displacement of [3H]-glycine from rat hippocampal membrane NMDA receptor at 1 uM after 30 mins by liquid scintillation counting analysis
Rattus norvegicus [15] = assay: Antineuropathic pain activity in po dosed Sprague-Dawley rat chronic constriction injury model assessed as inhibition of thermal hypersensitivity measured on day 18 by repeated dose treatment assay relative to sham-treated control; format: functional
Outline: (§3)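 Sprague-Dawley rats, sciatic nerve chronic constriction injury (four loose 4-0 silk ligatures, chloral hydrate anaesthesia); sham has nerve exposed without ligation. Model confirmed on day 14. Oral dosing in 0.5% methylcellulose, 10 mL/kg, twice daily on days 15–18. Read after first dose (day 15) and last dose (day 18). Von Frey withdrawal threshold and radiant-heat plantar withdrawal latency (30 s cutoff), each paw sampled four times and averaged; 10 rats/group.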

[16] = molecular target: Cannabinoid receptor 1 (Homo sapiens) (UniProt P21554); assay: Displacement of [3H]-CP-55940 from human CB1 receptor expressed in CHO cells at 1 uM after 90 mins by liquid scintillation counting analysis; format: cell-based
[17] = AUC (0 to infinity) in Sprague-Dawley rat at 320 mg/kg, po by HPLC/MS/MS analysis; format: ADME, organism-based; set-up: dose 320 mg/kg, route oral, time infinity; conditions: plasma; outline: as §2
[18] = molecular target: Cannabinoid receptor 2 (Homo sapiens) (UniProt P34972); assay: Displacement of [3H]-CP-55940 from human CB2 receptor expressed in HEK cells at 1 uM after 90 mins by liquid scintillation counting analysis; format: cell-based; conditions: HEK293
Rattus norvegicus [19] = assay: Antineuropathic pain activity in po dosed Sprague-Dawley rat chronic constriction injury model assessed as inhibition of mechanical allodynia measured on day 18 by repeated dose treatment assay relative to sham-treated control; format: functional; outline: as §3
[20] = molecular target: Norepinephrine transporter (Rattus norvegicus) (UniProt Q9WTR4); assay: Displacement of [N-methyl-3H]-nisoxetine from rat hippocampal membrane Noradrenaline transporter at 1 uM after 8 hrs by liquid scintillation counting analysis; format: tissue-based; conditions: Hippocampus
[21] = Half life in Sprague-Dawley rat at 320 mg/kg, po by HPLC/MS/MS analysis; format: ADME, organism-based; set-up: dose 320 mg/kg, route oral; conditions: in vivo; outline: as §2
Mus musculus [22] = assay: Toxicity in Kun Ming mouse at 20 to 80 mg/kg, ip measured after 30 to 120 mins by rotarod test; format: organism-based; set-up: route intraperitoneal; conditions: in vivo
Outline: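 Rotarod test in Kun Ming mice pretrained to stay 300 s at 10 rpm. Latency to fall from drum turning at 10 rpm measured 30, 60, 90 and 120 min after ip dosing; 8–10 mice per group.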

[23] = Oral bioavailability in Sprague-Dawley rat at 320 mg/kg; format: ADME, organism-based; conditions: in vivo
[24] = molecular target: Mu-type opioid receptor (Homo sapiens) (UniProt P35372); assay: Displacement of [3H]-diprenorphine from human mu-opioid receptor at 1 uM after 150 mins by liquid scintillation counting analysis
Chain of Mu-type opioid receptor (Homo sapiens) (P35372 whole entry): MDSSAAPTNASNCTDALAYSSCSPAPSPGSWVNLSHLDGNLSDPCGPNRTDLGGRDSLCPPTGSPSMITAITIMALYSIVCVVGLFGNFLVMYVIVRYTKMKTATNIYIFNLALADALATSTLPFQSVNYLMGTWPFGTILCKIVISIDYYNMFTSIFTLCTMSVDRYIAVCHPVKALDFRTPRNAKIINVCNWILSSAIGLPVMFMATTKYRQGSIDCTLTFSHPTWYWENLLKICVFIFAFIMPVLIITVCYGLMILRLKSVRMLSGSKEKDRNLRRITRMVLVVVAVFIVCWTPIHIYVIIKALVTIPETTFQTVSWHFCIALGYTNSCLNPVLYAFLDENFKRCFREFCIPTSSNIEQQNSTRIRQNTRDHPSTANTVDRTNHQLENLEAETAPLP

Chain of Cannabinoid receptor 2 (Homo sapiens) (P34972 whole entry): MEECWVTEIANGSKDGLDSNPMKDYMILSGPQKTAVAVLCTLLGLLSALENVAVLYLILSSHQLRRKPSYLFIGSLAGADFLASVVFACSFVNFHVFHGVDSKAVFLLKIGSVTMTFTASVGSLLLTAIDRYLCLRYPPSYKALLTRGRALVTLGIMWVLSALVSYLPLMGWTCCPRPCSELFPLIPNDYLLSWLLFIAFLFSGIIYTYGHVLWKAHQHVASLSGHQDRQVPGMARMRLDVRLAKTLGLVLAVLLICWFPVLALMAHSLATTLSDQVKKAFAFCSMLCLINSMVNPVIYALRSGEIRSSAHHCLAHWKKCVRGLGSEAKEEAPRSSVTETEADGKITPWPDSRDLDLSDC
Chain of Histamine H3 receptor (Rattus norvegicus) (Q9QYN8 whole entry): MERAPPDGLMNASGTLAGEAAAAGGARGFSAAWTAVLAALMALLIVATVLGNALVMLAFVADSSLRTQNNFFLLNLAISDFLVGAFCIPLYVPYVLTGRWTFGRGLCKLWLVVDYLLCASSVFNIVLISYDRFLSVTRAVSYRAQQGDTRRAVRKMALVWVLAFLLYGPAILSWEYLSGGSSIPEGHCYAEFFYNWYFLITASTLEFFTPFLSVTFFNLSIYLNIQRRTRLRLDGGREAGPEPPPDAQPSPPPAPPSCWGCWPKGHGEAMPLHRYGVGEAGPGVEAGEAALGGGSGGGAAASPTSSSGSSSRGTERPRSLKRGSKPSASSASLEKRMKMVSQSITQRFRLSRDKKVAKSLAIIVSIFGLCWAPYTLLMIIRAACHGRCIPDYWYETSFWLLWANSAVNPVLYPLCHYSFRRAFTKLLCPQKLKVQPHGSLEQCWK
Chain of Sodium channel protein type 9 subunit alpha (Homo sapiens) (Q15858 whole entry, looked up): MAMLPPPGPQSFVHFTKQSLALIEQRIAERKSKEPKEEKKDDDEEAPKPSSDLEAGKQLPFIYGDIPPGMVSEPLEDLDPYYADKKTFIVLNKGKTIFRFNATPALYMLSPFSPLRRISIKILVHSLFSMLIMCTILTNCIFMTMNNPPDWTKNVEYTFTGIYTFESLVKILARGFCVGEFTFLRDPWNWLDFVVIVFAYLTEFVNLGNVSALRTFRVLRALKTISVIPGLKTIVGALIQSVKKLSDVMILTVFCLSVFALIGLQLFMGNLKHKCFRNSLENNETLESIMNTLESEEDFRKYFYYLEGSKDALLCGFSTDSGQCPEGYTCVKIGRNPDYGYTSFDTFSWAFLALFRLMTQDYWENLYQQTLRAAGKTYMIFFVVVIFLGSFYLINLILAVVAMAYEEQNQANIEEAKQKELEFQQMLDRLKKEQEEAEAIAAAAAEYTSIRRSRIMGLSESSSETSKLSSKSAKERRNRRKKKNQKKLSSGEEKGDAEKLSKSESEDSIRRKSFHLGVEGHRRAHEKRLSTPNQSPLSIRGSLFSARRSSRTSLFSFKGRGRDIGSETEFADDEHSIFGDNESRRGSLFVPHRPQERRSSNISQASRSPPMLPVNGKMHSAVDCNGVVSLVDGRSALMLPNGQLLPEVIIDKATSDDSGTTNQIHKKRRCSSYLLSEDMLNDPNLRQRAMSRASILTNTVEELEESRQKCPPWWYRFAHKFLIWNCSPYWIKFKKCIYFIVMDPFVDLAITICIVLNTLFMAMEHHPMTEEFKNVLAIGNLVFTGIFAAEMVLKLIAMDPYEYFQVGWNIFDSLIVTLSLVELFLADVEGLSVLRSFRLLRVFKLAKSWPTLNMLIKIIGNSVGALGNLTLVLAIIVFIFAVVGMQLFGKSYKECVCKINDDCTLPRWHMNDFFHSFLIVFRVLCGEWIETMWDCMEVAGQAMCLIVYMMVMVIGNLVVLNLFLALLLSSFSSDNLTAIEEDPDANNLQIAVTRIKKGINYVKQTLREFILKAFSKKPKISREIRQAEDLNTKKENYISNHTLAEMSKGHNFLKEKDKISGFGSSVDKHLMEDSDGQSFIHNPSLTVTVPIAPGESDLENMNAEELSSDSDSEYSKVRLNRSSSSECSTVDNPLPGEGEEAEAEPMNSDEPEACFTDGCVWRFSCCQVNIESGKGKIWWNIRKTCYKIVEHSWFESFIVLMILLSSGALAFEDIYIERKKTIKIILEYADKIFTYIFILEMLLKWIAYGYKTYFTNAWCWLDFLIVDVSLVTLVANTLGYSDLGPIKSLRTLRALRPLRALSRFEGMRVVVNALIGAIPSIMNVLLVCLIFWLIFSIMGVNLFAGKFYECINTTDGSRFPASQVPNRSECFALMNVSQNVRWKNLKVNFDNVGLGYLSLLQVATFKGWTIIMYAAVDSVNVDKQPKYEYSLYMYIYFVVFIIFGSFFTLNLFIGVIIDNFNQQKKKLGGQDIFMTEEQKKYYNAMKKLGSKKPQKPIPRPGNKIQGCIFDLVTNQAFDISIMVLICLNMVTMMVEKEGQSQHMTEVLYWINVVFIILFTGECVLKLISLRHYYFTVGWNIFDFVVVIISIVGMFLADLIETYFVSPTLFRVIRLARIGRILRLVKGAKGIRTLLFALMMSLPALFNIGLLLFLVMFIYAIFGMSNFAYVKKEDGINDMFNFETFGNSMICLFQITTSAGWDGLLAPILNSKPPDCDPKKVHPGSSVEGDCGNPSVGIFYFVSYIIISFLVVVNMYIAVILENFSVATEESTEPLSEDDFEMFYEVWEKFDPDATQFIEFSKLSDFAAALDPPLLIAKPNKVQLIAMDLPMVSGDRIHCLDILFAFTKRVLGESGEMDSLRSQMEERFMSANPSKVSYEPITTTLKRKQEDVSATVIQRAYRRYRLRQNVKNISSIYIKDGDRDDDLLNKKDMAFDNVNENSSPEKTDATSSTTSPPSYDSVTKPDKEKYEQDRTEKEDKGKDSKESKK
Chain of Norepinephrine transporter (Rattus norvegicus) (Q9WTR4 as listed by the source): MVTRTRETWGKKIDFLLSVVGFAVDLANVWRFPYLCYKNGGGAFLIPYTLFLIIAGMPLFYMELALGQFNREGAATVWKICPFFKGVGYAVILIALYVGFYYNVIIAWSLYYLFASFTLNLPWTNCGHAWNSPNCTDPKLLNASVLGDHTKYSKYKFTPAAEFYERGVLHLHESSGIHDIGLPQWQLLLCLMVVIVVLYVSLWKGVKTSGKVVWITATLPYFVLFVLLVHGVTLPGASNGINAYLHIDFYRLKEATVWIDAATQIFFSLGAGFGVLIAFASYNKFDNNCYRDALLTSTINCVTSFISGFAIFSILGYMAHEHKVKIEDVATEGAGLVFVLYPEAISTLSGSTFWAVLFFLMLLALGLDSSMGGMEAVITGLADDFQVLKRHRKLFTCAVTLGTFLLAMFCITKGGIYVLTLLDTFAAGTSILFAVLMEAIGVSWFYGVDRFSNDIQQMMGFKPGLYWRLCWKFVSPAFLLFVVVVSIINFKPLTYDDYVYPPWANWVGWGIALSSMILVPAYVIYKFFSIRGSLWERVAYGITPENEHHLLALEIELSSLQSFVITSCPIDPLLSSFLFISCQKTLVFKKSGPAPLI
Chain of Cannabinoid receptor 1 (Homo sapiens) (P21554 whole entry): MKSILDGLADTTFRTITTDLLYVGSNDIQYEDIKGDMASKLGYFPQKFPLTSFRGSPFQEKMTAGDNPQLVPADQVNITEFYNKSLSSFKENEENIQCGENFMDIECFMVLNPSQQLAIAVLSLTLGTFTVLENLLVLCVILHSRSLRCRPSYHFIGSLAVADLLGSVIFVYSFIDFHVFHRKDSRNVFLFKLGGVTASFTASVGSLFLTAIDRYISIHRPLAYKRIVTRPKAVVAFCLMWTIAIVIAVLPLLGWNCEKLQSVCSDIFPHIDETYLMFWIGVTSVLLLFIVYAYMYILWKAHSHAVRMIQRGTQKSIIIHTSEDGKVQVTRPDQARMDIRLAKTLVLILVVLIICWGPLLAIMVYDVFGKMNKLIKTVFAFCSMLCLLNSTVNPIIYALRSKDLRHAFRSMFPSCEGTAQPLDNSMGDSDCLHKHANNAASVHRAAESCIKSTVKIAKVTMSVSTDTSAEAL
Chain of Sodium-dependent serotonin transporter (Rattus norvegicus) (P31652 whole entry): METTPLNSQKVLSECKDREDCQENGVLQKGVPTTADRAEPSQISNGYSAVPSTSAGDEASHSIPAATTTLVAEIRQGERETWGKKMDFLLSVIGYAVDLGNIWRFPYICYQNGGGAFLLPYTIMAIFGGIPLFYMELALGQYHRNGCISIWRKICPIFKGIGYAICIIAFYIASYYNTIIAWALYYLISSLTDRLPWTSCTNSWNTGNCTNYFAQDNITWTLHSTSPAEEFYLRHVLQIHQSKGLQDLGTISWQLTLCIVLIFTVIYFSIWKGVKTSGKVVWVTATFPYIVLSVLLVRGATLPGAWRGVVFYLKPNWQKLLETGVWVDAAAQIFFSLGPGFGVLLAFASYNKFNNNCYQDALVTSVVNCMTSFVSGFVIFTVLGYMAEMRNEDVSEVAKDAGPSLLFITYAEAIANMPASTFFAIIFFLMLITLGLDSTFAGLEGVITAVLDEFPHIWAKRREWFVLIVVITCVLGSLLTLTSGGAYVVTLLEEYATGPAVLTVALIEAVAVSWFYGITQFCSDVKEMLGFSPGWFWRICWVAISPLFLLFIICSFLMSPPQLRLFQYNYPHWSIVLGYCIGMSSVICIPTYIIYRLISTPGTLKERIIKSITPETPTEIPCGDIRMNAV

## Cc1nc(-c2ccc(Cl)cc2)nc(OCCCN2CCCCC2)c1Cl
[1]
  Ki: 1.43 µM
[2]
  inhibition: < 50%
[3]
  inhibition: < 50%
[4]
  LD50 at 24 h: > 2000 mg/kg
Mus musculus [5]
  Time: 37.41 s
[6]
  inhibition: < 50%
[7]
  AUC(0-t) at 24 h: 3300 ng·h/mL
Rattus norvegicus [8]
  Cmax: 17400 ng/mL
[9]
  inhibition: < 50%
[10]
  Tmax: 0.5 h
[11]
  inhibition: < 50%
Mus musculus [12]
  Activity: Dose-dependent effect
  ED50: 42.1 mg/kg
[13]
  half-life: 10.6 h
[14]
  inhibition: < 50%
Rattus norvegicus [15]
  inhibition: Dose-dependent effect
Rattus norvegicus [15]; 432 h
  ED50: 50.2 mg/kg
[16]
  inhibition: < 50%
[17]
  AUC(0-inf): 55400 ng·h/mL
[18]
  inhibition: < 50%
Rattus norvegicus [19]
  inhibition: Dose-dependent effect
Rattus norvegicus [19]; 432 h
  ED50: 61.8 mg/kg
[20]
  inhibition: < 50%
[21]
  half-life: 3.81 h
Mus musculus [22]
  Activity: Non-toxic
[23]
  bioavailability: 75.1%
[24]
  inhibition: < 50%
